Values after ≈ are worked out from the molar mass of the structure shown.

Data set [1] relates to Rattus norvegicus. As to the kind of experiment: Pro-inflammatory activity in Sprague-Dawley rat assessed as increase in neutrophils in bronchoalveolar lavage at 1000 ug/kg, it administered as single dose via dry powder insufflator after 18 hrs post dose by flow cytometric analysis relative to basal level. The class given is ADME. The following applies: in vivo, inhaled_or_intranasal, 1 mg/kg. Background: In flow cytometry, cells or beads pass a laser one at a time.

In data set [2] the test system is Mustela putorius furo. The data set is described as follows: Toxicity in it dosed ferret assessed as emesis administered as dry powder co-mixtured with lactose after 1 hr post dose. The class given is organism-based. The note with it: in vivo, inhaled_or_intranasal.
Data set [3] can be described thus: Half life in Sprague-Dawley rat at 500 ug/kg, iv. The note with it: in vivo, 0.5 mg/kg. Type of data set: ADME.
Data set [4] is described as follows: Volume of distribution at steady state in Sprague-Dawley rat at 500 ug/kg, iv. The following applies: in vivo, 0.5 mg/kg, read-out: Vdss. Type of data set: ADME.
Data set [5] has as its system Lung. As to the kind of experiment: Drug level in Sprague-Dawley rat lung at 1000 ug/kg, it administered as dry powder measured up to 6 hrs post dose. Type of data set: ADME, tissue-based. The following applies: in vivo, inhaled_or_intranasal, 1 mg/kg. Put shortly:
(§1)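 Dry powder (5% w/w with lactose) was given intratracheally to rats. Compound was recovered from lung biopsies at times over a 24 h period and expressed as percentage of the total administered dose.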

For data set [6], the system named is Mustela putorius furo. The data set is described as follows: Toxicity in ferret assessed as emesis at 30 ug/kg, it administered as dry powder co-mixtured with lactose after 1 hr post dose. The following applies: in vivo, inhaled_or_intranasal, 0.03 mg/kg.
The nature of data set [7]: Apparent permeability of the compound by PAMPA assay. The class given is physicochemical. For orientation: The PAMPA barrier holds no transporters, so it reflects passive diffusion.
Data set [8] relates to Rattus norvegicus. The data set is described as follows: Antiinflammatory activity in Sprague-Dawley rat LPS-induced neutrophilia model assessed as inhibition of LPS-induced increase in netrophils in bronchoalveolar lavage at 100 to 3000 ug/kg, it administered as single dose via dry powder insufflator dosed 1 to 18 hrs prior to nebulized LPS challenge measured after 4 hrs by flow cytometric analysis. Type of data set: functional. Put shortly:
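Male Sprague-Dawley rats (230−280 g, fasted) were anaesthetized with isoflurane. Micronized compound co-mixed with lactose (5 mg of mix) was insufflated intratracheally through a cannula with 5 mL air. One or 18 h later, LPS solution (30 mL) was nebulized into a chamber over 40 min. After 4 h, BAL was done with 2 × 2 mL PBS and neutrophils were counted by flow cytometry. Controls were lactose alone and fluticasone (10% in lactose).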

Data set [9] is described as follows: Thermodynamic solubility of the compound at 37 degC.
The nature of data set [10]: Inhibition of PDE4 in human whole blood PBMC assessed as reduction in LPS-induced TNFalpha production after 24 hrs by ELISA. Put shortly: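 Heparinized whole blood from healthy donors was preincubated with LPS (1 μg/mL final) at 37 °C for 10 min. It was then added to compounds in DMSO and incubated 24 h at 37 °C with agitation, then centrifuged. Serum TNF-α was measured by sandwich ELISA with TMB read-out at 450 nm. Experiments were done 2−3 times and duplicates were averaged.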
In general terms: An ELISA detects its analyte on a solid surface through an enzyme-linked reagent.

The test system of data set [11] is Lung. The data set is described as follows: Drug level in Sprague-Dawley rat lung at 1000 ug/kg, it administered as dry powder measured over 24 hrs post dose. The class given is ADME, tissue-based. The following applies: in vivo, inhaled_or_intranasal, 1 mg/kg. Put shortly: as §1
Data set [12] is described as follows: AUC in Sprague-Dawley rat at 500 ug/kg, iv. Type of data set: ADME. The note with it: in vivo, 0.5 mg/kg.
The subject of data set [13] is Rattus norvegicus. As to the kind of experiment: Antiinflammatory activity in Sprague-Dawley rat LPS-induced neutrophilia model assessed as inhibition of LPS-induced increase in netrophils in bronchoalveolar lavage at 1000 ug/kg, it administered single dose as microspray dosed 1 hr prior to nebulized LPS challenge measured after 4 hrs by flow cytometric analysis. Type of data set: functional. An outline of the steps: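 Compound was suspended in PBS with 0.2% Tween 80, homogenized, and lower doses were made by 1:10 dilution. Rats (male Sprague-Dawley, 230−280 g, fasted, isoflurane) received 0.2 mL intratracheally by microsprayer, about 1 cm above the carina. Nebulized LPS challenge (30 mL over 40 min) followed 1 h later. BAL neutrophils were counted by flow cytometry 4 h after challenge.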

A short description of data set [14]: Cmax in Sprague-Dawley rat at 500 ug/kg, iv. The class given is ADME. More on the design: dose 500 ug/kg, route intravenous. The note with it: in vivo, 0.5 mg/kg.
The target in data set [15] is 3',5'-cyclic-AMP phosphodiesterase 4B (Homo sapiens, UniProt Q07343). The data set is described as follows: Inhibition of recombinant human PDE4B1 using [3H]-cAMP as substrate […] measured after 60 mins by scintillation proximity assay. Put shortly: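 Compounds ranged from 10 μM to 10 pM. The reaction was started with PDE4 enzyme and run 60 min at room temperature with agitation (about 10−20% conversion), then stopped with SPA beads. [3H]-AMP was counted by scintillation.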

Data set [16] can be described thus: Plasma concentration in Sprague-Dawley rat at 1000 ug/kg, it measured up to 1 hr post dose. Type of data set: ADME, cell-free. The following applies: inhaled or intranasal, 1 mg/kg.
A short description of data set [17]: Clearance in Sprague-Dawley rat at 500 ug/kg, iv. Type of data set: ADME. The following applies: in vivo, 0.5 mg/kg.
The test system of data set [18] is Rattus norvegicus. The data set is described as follows: Pro-inflammatory activity in Sprague-Dawley rat assessed as increase in neutrophils in bronchoalveolar lavage at 3000 ug/kg, it administered as single dose via dry powder insufflator after 18 hrs post dose by flow cytometric analysis relative to basal level. The class given is ADME. The note with it: in vivo, inhaled_or_intranasal, 3 mg/kg. Put shortly: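 Fasted male Sprague-Dawley rats (230−280 g) under isoflurane received 5 mg […] co-mixed with lactose, delivered intratracheally by DP-4 insufflator with 5 mL air. 18 h later, LPS (1:100 dilution of 10 mg/mL in PBS; 30 mL) was nebulized in chambers over 40 min. BAL was taken 4 h later and neutrophils were counted by flow cytometry. Lactose-only control.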

The test system of data set [19] is Lung. As to the kind of experiment: Drug level in Sprague-Dawley rat lung at 1000 ug/kg, it administered as dry powder measured at 6 hrs post dose. The class given is ADME, tissue-based. The note with it: in vivo, inhaled_or_intranasal, 1 mg/kg. An outline of the steps:
as §1

Data set [20] has as its system Lung. As to the kind of experiment: Drug level in Sprague-Dawley rat lung at 1000 ug/kg, it administered as dry powder measured up to 18 hrs post dose. The class given is ADME, tissue-based. The note with it: in vivo, inhaled_or_intranasal, 1 mg/kg. An outline of the steps: as §1

Sequence of 3',5'-cyclic-AMP phosphodiesterase 4B (Q07343 whole entry): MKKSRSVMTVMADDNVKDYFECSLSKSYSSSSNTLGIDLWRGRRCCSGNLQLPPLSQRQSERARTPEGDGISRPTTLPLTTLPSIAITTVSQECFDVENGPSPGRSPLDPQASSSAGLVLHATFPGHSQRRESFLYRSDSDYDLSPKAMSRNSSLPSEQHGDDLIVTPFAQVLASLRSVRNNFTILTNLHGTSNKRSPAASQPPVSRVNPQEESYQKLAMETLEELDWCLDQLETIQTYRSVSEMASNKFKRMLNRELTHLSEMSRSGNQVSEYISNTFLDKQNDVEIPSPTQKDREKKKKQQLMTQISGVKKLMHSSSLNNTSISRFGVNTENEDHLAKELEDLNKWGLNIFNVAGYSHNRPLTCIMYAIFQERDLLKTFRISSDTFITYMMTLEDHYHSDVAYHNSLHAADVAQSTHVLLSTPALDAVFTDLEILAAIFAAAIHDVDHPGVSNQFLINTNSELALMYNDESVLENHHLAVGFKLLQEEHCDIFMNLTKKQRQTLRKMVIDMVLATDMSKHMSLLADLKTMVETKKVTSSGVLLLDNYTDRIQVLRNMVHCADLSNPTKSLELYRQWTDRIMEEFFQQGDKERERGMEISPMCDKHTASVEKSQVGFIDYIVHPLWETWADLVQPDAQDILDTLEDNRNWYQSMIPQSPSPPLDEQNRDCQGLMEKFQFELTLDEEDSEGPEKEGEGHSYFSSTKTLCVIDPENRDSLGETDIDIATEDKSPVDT

In general, half-life refers to the time needed for the level to fall by half in the phase considered. A word on the Papp: it is a coefficient for how fast a substance crosses the barrier. A word on the thermodynamic solubility: it is solubility found after equilibrating the solid with the medium. What is called IC50 is the concentration that inhibits the measured activity by half. One may read the AUC as concentration integrated over time. For orientation: inhibition in vivo means the percentage by which the read-out fell short of the control. In general, Cmax refers to the peak of the concentration-time curve. What is called clearance is the rate of elimination divided by the concentration. In the case of `O=C(NC1CC1)c1cccc(-c2cccc(-c3cc(Nc4cccc5ncccc45)c4c(n3)CCNC4=O)c2)c1`, the “fold change (FC)” value in the data set with Rattus norvegicus [1] is reported as 0.7; in the data set on Rattus norvegicus [18], 1.3. Also, the figures for the Activity entry in the data set with Mustela putorius furo [2] and in the data set with Mustela putorius furo [6] were “Dose-dependent effect” and “Non-Toxic”, respectively. Moreover, the half-life in [3] was 54 min. Besides, the Vd in data set [4] stood at 3.9 L/kg. Besides, the Drug uptake in the data set with Lung [5] turned out to be 36%; in the data set on Lung [11], 15%; in the data set on Lung [19], 20%; in the data set with Lung [20], 18%. Besides, the Papp in [7] was determined as 0.15 ×10⁻⁶ cm/s. Besides, the Imax with Rattus norvegicus [8] came to 35%. Moreover, the thermodynamic solubility in [9] came out at 4 µg/mL (≈ 7.61 µM). Moreover, the values for the IC50 in data set [10] and in [15] were 0.12 nM and 0.17 nM, respectively. Also, in data set [12], the AUC is 108 ng·h/mL. Further, the inhibition in vivo at 1 mg/kg in the data set on Rattus norvegicus [13] was determined as 58%. Also, the Cmax in data set [14] was found to be 118 ng/mL. This molecule came in with a concentration at 1 h in data set [16] of under 5 ng/mL. In addition, in data set [17], the clearance came to 79 mL/min/kg.

Values taken from ChEMBL document CHEMBL4033796, “4-Amino-7,8-dihydro-1,6-naphthyridin-5(6 H)-ones as Inhaled Phosphodiesterase Type 4 (PDE4) Inhibitors: Structural Biology and Structure-Activity Relationships” (J Med Chem, 2018).
